ChEMBL document CHEMBL1143825, “Evolution of resistant M414T mutants among hepatitis C virus replicon cells treated with polymerase inhibitor A-782759” (Antimicrob Agents Chemother, 2007)
pEC50: −log10 of the molar value. Active and inactive are the calls of the source. The rule behind the calls is not given here.

What was measured:
Hepatitis C virus [1] = assay: Inhibition of RNA copy numbers in HCV 1b-N replicon cells with NS5B M414T mutant at 10 times EC50 after 4 days; format: functional, Hepacivirus hominis, genotype 1b strain N; set-up: scale not given: the % may be the effect or the level left
In short: (§1)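 1b-N replicon cells treated with compound for 4 days, with a no-compound control. Total RNA was extracted and HCV RNA copy number quantified by TaqMan real-time RT-PCR, normalised per 1 pg total RNA.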

Hepatitis C virus [2] = assay: Antiviral activity against HCV 1b-N; format: functional, organism-based, Hepacivirus hominis; settings: genotype 1b strain N
In short: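 1b-N subgenomic replicon cells, grown in DMEM with 10% FBS, blasticidin and G418, seeded at 4,000 cells/well with eight serial compound dilutions. Replicon RNA copy number was quantified by TaqMan real-time RT-PCR, and EC50 was taken as the concentration giving 50% inhibition of copy number.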

Hepatitis C virus [3] = assay: Inhibition of RNA copy numbers in HCV 1b-N replicon cells with NS5B M414T mutant at 100 times EC50 after 4 days; format: functional, Hepacivirus hominis, genotype 1b strain N; set-up: scale not given: the % may be the effect or the level left; in short: as §1
Hepatitis C virus [4] = assay: Inhibition of RNA copy numbers in HCV 1b-N replicon cells with NS5B M414T mutant at EC50 after 4 days; format: functional, Hepacivirus hominis, genotype 1b strain N; set-up: scale not given: the % may be the effect or the level left; in short: as §1
Hepatitis C virus [5] = assay: Decrease in NS5B M414T mutant in HCV 1b-N replicon cells treated with 70 nM assessed as mutant level after drug withdrawal on day 4 and measured at day 18 and 28; format: functional, Hepacivirus hominis, genotype 1b strain N; set-up: scale not given: the % may be the effect or the level left
In short: (§2)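 Replicon cells, 2 × 10⁵ per 10-cm dish, received inhibitor for 4 days, then drug was removed and culture continued to day 28, splitting 1:10 at 90% confluence. Cells were trypsinised and PBS-washed before RNA extraction. %M414T was measured by RT, first-round PCR, then allele-specific SYBR green real-time PCR as 100 × M414T/(M414T + wild-type copies), mean of three experiments.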

Hepatitis C virus [6] = assay: Increase in NS5B M414T mutant levels in HCV 1b-N replicon cells at 700 nM after 4 days relative to baseline; format: functional, Hepacivirus hominis, genotype 1b strain N
In short: (§3)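 1b-N replicon cells, 2 × 10⁴ per well, were exposed to inhibitor for up to 4 days, PBS-washed, and total RNA extracted. RNA was reverse transcribed at 50°C for 50 min, then NS5B was amplified by first-round PCR for 25 cycles. Allele-specific SYBR green real-time PCR used M414-wild-type or T-specific antisense primers. %M414T = 100 × M414T/(M414T + wild-type copies), mean of three experiments.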

Hepatitis C virus [7] = assay: Decrease in NS5B M414T mutant in HCV 1b-N replicon cells treated with 70 nM assessed as mutant level after drug withdrawal on day 4 and measured at day 10; format: functional, Hepacivirus hominis, genotype 1b strain N; set-up: scale not given: the % may be the effect or the level left; in short: as §2
Hepatitis C virus [8] = assay: Decrease in NS5B M414T mutant in HCV 1b-N replicon cells treated with 700 nM assessed as mutant level after drug withdrawal on day 4 and measured upto day 28; format: functional, organism-based; settings: Hepacivirus hominis; genotype 1b strain N; in short: as §2
Hepatitis C virus [9] = assay: Increase in NS5B M414T mutant levels in HCV 1b-N replicon cells at 700 nM after 3 days relative to baseline; format: functional, Hepacivirus hominis, genotype 1b strain N; in short: as §3
Hepatitis C virus [10] = assay: Increase in NS5B M414T mutant levels in HCV 1b-N replicon cells at 70 nM after 3 days relative to baseline; format: functional, Hepacivirus hominis, genotype 1b strain N; in short: as §3
Hepatitis C virus [11] = assay: Increase in NS5B M414T mutant levels in HCV 1b-N replicon cells at 7000 nM after 2 days relative to baseline; format: functional, Hepacivirus hominis, genotype 1b strain N; in short: as §3
Hepatitis C virus [12] = assay: Increase in NS5B M414T mutant levels in HCV 1b-N replicon cells at 7000 nM after 3 days relative to baseline; format: functional, Hepacivirus hominis, genotype 1b strain N; in short: as §3
Hepatitis C virus [13] = assay: Increase in NS5B M414T mutant levels in HCV 1b-N replicon cells at 700 nM after 2 days relative to baseline; format: functional, Hepacivirus hominis, genotype 1b strain N; in short: as §3
Hepatitis C virus [14] = assay: Increase in NS5B M414T mutant levels in HCV 1b-N replicon cells at 70 nM after 2 days relative to baseline; format: functional, Hepacivirus hominis, genotype 1b strain N; in short: as §3
Hepatitis C virus [15] = assay: Increase in NS5B M414T mutant levels in HCV 1b-N replicon cells at 7000 nM after 4 days relative to baseline; format: functional, Hepacivirus hominis, genotype 1b strain N; in short: as §3
Hepatitis C virus [16] = assay: Decrease in NS5B M414T mutant in HCV 1b-N replicon cells treated with 7000 nM assessed as mutant level after drug withdrawal on day 4 and measured upto day 28; format: functional, organism-based; settings: Hepacivirus hominis; genotype 1b strain N; in short: as §2
Hepatitis C virus [17] = assay: Decrease in NS5B M414T mutant in HCV 1b-N replicon cells treated with 700 nM assessed as mutant level after drug withdrawal on day 4 and measured at day 10; format: functional, Hepacivirus hominis, genotype 1b strain N; set-up: scale not given: the % may be the effect or the level left; in short: as §2
Hepatitis C virus [18] = assay: Increase in NS5B M414T mutant levels in HCV 1b-N replicon cells at 70 nM after 4 days relative to baseline; format: functional, Hepacivirus hominis, genotype 1b strain N; in short: as §3

| SMILES | Activity (Hepatitis C virus [1]) [%] | pEC50 (Hepatitis C virus [2]) | Activity (Hepatitis C virus [3]) [%] | Activity (Hepatitis C virus [4]) [%] | Activity (Hepatitis C virus [5]) [%] | Activity (Hepatitis C virus [6]) [%] | Activity (Hepatitis C virus [7]) [%] | Activity (Hepatitis C virus [8]) | Activity (Hepatitis C virus [9]) [%] | Activity (Hepatitis C virus [10]) [%] | Activity (Hepatitis C virus [11]) [%] | Activity (Hepatitis C virus [12]) [%] | Activity (Hepatitis C virus [13]) [%] | Activity (Hepatitis C virus [14]) [%] | Activity (Hepatitis C virus [15]) [%] | Activity (Hepatitis C virus [16]) | Activity (Hepatitis C virus [17]) [%] | Activity (Hepatitis C virus [18]) [%] |
| --- | --- | --- | --- | --- | --- | --- | --- | --- | --- | --- | --- | --- | --- | --- | --- | --- | --- | --- |
| COc1ccc2c(O[C@@H]3C[C@H]4C(=O)N[C@]5(C(=O)O)C[C@H]5/C=C\CCCCC[C@H](NC(=O)OC5CCCC5)C(=O)N4C3)cc(-c3csc(NC(C)C)n3)nc2c1 [CILUPREVIR] | 99 | 8.40 | 99 | 37 | – | – | – | – | – | – | – | – | – | – | – | – | – | – |
| NC(=O)COc1ccc2c(c1)S(=O)(=O)N=C(c1c(O)c3ccccc3n(NC3CCC3)c1=O)N2 | 93 | 7.15 | 99 | 58 | 0.3 | 26 | 0.9 | inactive | 28 | 2.5 | 12.6 | 56 | 4 | 0.8 | 60 | inactive | 4 | 2.5 |
